Converted amounts (≈) assume the structure as drawn. The source made the active and inactive calls. The calls are words filed in the database; no cut-off is given here.
Experiments:
[1] = system: Staphylococcus aureus; assay: Antibacterial activity against methicillin-resistant Staphylococcus aureus ATCC 33591 after 18 hrs; assay type: functional; conditions: ATCC 33591, 18 h
Method in brief: (§1)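 Dilution susceptibility test for aerobic bacteria. Compounds dissolved in DMSO and serially diluted to 10 concentrations (0.125–64 μg/mL) in 96-well plates, run in triplicate. Vancomycin served as control, with six untreated media controls per plate. Incubation at 33 °C for 18 h; MIC read as the lowest concentration inhibiting visible growth.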

[2] = system: Staphylococcus aureus; assay: Antibacterial activity against methicillin-susceptible Staphylococcus aureus ATCC 29213 after 18 hrs; assay type: functional; conditions: ATCC 29213, 18 h; method in brief: as §1
[3] = system: Staphylococcus aureus; assay: Bacteriostatic activity against methicillin-resistant Staphylococcus aureus ATCC 33591 after 18 hrs; assay type: functional, organism-based
Method in brief: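 After the 18 h, 33 °C microdilution MIC plate, a sterile swab dipped into each well showing growth inhibition was inoculated onto an LB plate to tell bactericidal from bacteriostatic action.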

[4] = system: Staphylococcus aureus; assay: Bacteriostatic activity against methicillin-susceptible Staphylococcus aureus ATCC 29213 after 18 hrs; assay type: functional, organism-based
Method in brief: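 Broth dilution susceptibility test for aerobic bacteria against MSSA ATCC 29213. Compounds in DMSO, serially diluted to 10 concentrations (0.125−64 μg/mL) in 96-well plates, tested in triplicate with vancomycin control and six untreated media controls per plate. Incubated at 33 °C for 18 h. MIC was the lowest concentration without visible growth. Inhibited wells were swabbed onto LB plates to distinguish bacteriostatic from bactericidal.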

| SMILES | MIC [1] [µg/mL] | MIC [2] [µg/mL] | Activity [3] | Activity [4] |
| --- | --- | --- | --- | --- |
| CCCCCCCCCCCCCCCCCCCCCCCCCCC[C@@H]1CC(=O)N[C@H]([C@H](C)O)C(=O)N[C@@H](C(C)C)C(=O)N[C@@H](C)C(=O)N2CCC[C@@H]2C(=O)N[C@H]([C@@H](C)CC)C(=O)N[C@@H](C(C)C)C(=O)N[C@@H]([C@@H](C)OC)C(=O)O1 [PEPTIDOLIPIN D] | > 64 | > 64 |  |  |
| CCCCCCCCCCCCCCCCCCCCCCCCC[C@@H]1CC(=O)N[C@H]([C@H](C)O)C(=O)N[C@@H](C(C)C)C(=O)N[C@@H](C)C(=O)N2CCC[C@@H]2C(=O)N[C@H]([C@@H](C)CC)C(=O)N[C@@H](C(C)C)C(=O)N[C@@H]([C@@H](C)OC)C(=O)O1 [PEPTIDOLIPIN C] | > 64 | > 64 |  |  |
| CCCCCCCCCCCCCCCCCCCCCCC[C@@H]1CC(=O)N[C@H]([C@H](C)O)C(=O)N[C@@H](C(C)C)C(=O)N[C@@H](C)C(=O)N2CCC[C@@H]2C(=O)N[C@H]([C@@H](C)CC)C(=O)N[C@@H](C(C)C)C(=O)N[C@@H]([C@@H](C)OC)C(=O)O1 [PEPTIDOLIPIN B] | 64 (≈ 58.7 µM) |  | Active | Active |
| CCCCCCCC/C=C\CCCCCCCCCCCCCCC[C@@H]1CC(=O)N[C@H]([C@H](C)O)C(=O)N[C@@H](C(C)C)C(=O)N[C@@H](C)C(=O)N2CCC[C@@H]2C(=O)N[C@H]([C@@H](C)CC)C(=O)N[C@@H](C(C)C)C(=O)N[C@@H]([C@@H](C)OC)C(=O)O1 [PEPTIDOLIPIN E] |  | 64 (≈ 57.3 µM) | Active | Active |

— ChEMBL document CHEMBL2034958, “Peptidolipins B-F, antibacterial lipopeptides from an ascidian-derived Nocardia sp” (2012)
